# PglD inh – C. jejuni PglD acetyltransferase inhibitors, primary screen, biochemical, DTNB colorimetric, single point. inhibition, % at 12.5 µM. actives 0.098% (n = 360,000). UDP-N-acetylbacillosamine N-acetyltransferase PglD (Campylobacter jejuni). purified PglD enzyme, DTNB colorimetric CoA detection. AID 602405, 2012; in the data active means inhibition above about 16%, passing the limit was not always enough
# Cneo AK release – Cryptococcus neoformans cell lysis inducers, primary screen, AK release luminescence, single concentration; C. neoformans lysis, adenylate kinase release luminescence, 4 h; normalised: neutral wells 0, clomiphene wells 100; lysis activity, % at 15 µM; actives 0.2% (n = 360,000);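 active means mean lysis activity across replicates of at least 80%, whatever share of replicates individually reach that level; inactive means mean lysis activity below 80%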
#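 Material – log-phase Cryptococcus neoformans yeast cells · Input – 5 × 10^6 yeast cells/mL · Medium – fresh YPD growth medium · Doses – single compound concentration per well · Timing – static 4 h at 37 °C with compound, 1 h detection · Detection – adenylate kinase release luminescence · Read-out – signal increase indicating cell lysis · Control set – Clomiphene as positive lysis control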
# Ecoli rRNA inh – reduced GFP signal of wild-type E. coli, primary screen, bacterial rRNA inhibitor project, GFP/RFP fluorescence, OD600, single point | E. coli WT GFP vs humanized-ribosome RFP mutants, 24 h; active compounds read low; DMSO median 0, no signal -100 | GFP signal change (wild-type ribosome), % (concentration not given with the values) | actives 1.6% (n = 350,000) | AID 720706, 2013;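 active means significant combined selectivity score with lowered wild-type GFP, culture density cut under 30%, mutant RFP and density less affected; inactive means any of these conditions unmet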
# PGC1a acetyl inh – inhibitors of PGC1a acetylation signal, primary screen, cell-based, U2OS, AlphaScreen, inhibitor mode; AlphaScreen anti-acetyl-lysine; with virally co-expressed GCN5 acetyltransferase; inhibition, % at 15.6 µM; actives 0.17% (n = 350,000); AID 651687, 2012;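 active means every replicate shows inhibition of at least 40%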
# Vif inh – HIV Vif self-association inhibitors, primary screen, imaging, HEK293T, single point; HEK293T cells, Vif self-association by quenched fluorescence, 24 h; inhibition, % at 7.49 µM; actives 0.35% (n = 340,000); AID 602346, 2012; in the data active means inhibition above about 50%, passing the limit was not always enough
# FGF22 binding – binders of human FGF22 protein, primary screen, FGF22 synaptogenesis inhibitor project, biophysical, thermal shift, single point | AID 651658, 2012 | Fibroblast growth factor 22 (Homo sapiens), Q9HCT0 | actives 1.5% (n = 340,000) | recombinant FGF22 thermal shift, SYPRO orange fluorescence; percent of sucrose octasulfate shift, DMSO zero | activity (Tm shift, normalised), % at 9.99 µM;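 active means mean Tm shift, scaled 0 neutral to 100 positive control, at about 1.3% or above, every replicate too, limit read from the data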
# Target sequence (Q9HCT0 whole entry, looked up): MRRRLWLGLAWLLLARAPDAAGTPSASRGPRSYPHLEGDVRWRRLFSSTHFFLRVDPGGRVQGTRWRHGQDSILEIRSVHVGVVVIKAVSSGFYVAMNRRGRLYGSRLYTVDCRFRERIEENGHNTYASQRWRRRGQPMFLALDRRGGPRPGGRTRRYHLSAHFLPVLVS
# Numbers stand for hits; - = inactive; . = no result given. In the library only some 2.9% were active in any assay of this set; here they are far more common.
SMILES,PglD inh,Cneo AK release,Ecoli rRNA inh,PGC1a acetyl inh,Vif inh,FGF22 binding
CC1CCCC(C)N1C(=C(Cl)Cl)C(=C1SCCS1)[N+](=O)[O-] (configuration not stated),.,.,-,-,-,43
NS(=O)(=O)c1ccc(CCNC(=O)c2cc(-c3ccccc3)nc3ccccc23)cc1,-,-,.,-,-,.
NS(=O)(=O)c1ccc(CCNC(=O)c2cc(-c3ccco3)nc3ccccc23)cc1,-,-,-,.,-,6.2
C[C@H](CO)N1C[C@H](C)[C@@H](CN(C)CC2CCCCC2)OCCCC[C@H](C)Oc2ccc(NC(=O)C3CCCCC3)cc2C1=O,-,-,-,-,.,-
O=C(Cc1ccccn1)NCC[C@H]1CC[C@@H](NC(=O)Nc2ccccc2)[C@@H](CO)O1,-,-,-,-,.,-
O=C(c1c(O)cc(O)cc1O)C1c2c(cc(O)c3c2O[C@H](c2ccc(O)cc2)[C@@H](O)C3)OC1c1ccc(O)cc1 (some centres not stated),-,-,-,.,-,1.5
N#Cc1ccc(OCCOCCNC2CCCC2)cc1,.,.,-,.,-,44
O=C1CSC(c2ccncc2)N1Cc1ccccc1 (configuration not stated),.,.,-,-,-,-
C[C@@H]1CN([C@H](C)CO)C(=O)Cc2cc(N(C)C)ccc2O[C@H]1CN(C)C(=O)Nc1ccc(C(F)(F)F)cc1,-,-,-,-,.,-
COc1ccc(NC(=O)N[C@@H]2CC[C@@H](CCNS(=O)(=O)c3cccc(Cl)c3)O[C@@H]2CO)cc1,-,-,-,-,.,-
COc1cc(C(=O)NNC(=S)NC(=O)/C=C/c2ccccc2)cc(OC)c1OC,-,-,-15,-,-,-
Cc1ccc(C2(c3ccccc3)NC(=O)N(CC(=O)NC3(C#N)CCCC3)C2=O)cc1C (configuration not stated),.,-,-28,.,-,-
CN(C)C=NC(=O)c1cc(C(=O)c2ccccc2Cl)c[nH]1,.,.,-,-,-,-
Cn1c(N)c(N2CCCCC2)c(=O)n(CC(=O)Nc2cccc(C#N)c2)c1=O,-,-,-,-,-,43.0
CCOC(=O)C(=N/O)/C(C)=N/NC(=O)C(=O)Nc1ccc(Cl)cc1,-,-,-20,-,-,-
O=C(OCc1ccccc1)/C(=C/c1cccc(Br)c1)NC(=O)c1ccco1,-,-,-29,-,-,-
COc1ccc(NC(=O)N2CCC(c3nc4ccccc4[nH]3)CC2)cc1,.,.,-22,-,-,-
C[C@@H]1CN([C@@H](C)CO)C(=O)c2ccccc2-c2ccccc2CO[C@@H]1CN(C)C(=O)C1CC1,-,-,-,-,.,-
O=C(CN1c2ccccc2S(=O)(=O)c2ccccc21)NCc1ccccc1,-,-,-,-,-,-
CCN(Cc1ccccc1)S(=O)(=O)c1ccc2c(c1)NC(=O)CC(=O)N2,.,.,-,.,-,44
O=C(NNC(=O)c1cc2ccccc2oc1=O)c1ccccc1,-,-,-,.,79,-
CCN1Cc2cc(C(=O)NCCN3CCCC3)nc(-c3cccc(C4=CCCC4)c3)c2[C@H]1CCO,.,.,-,.,.,.
CCCc1cn(CC[C@H]2CC[C@@H](NC(=O)C3CCCC3)[C@@H](CO)O2)nn1,-,-,-,-,.,-
COc1ccc(S(=O)(=O)Nc2cccc3c2O[C@H](CN(C)S(=O)(=O)c2ccc(C)cc2)[C@@H](C)CN([C@H](C)CO)C3=O)cc1,-,-,-,-,.,-
CC1=CC(C)(C)N(C(=O)CN2C(=O)CCC2=O)c2ccccc21,.,.,-,-,-,43
SMILES,PglD inh,Cneo AK release,Ecoli rRNA inh,PGC1a acetyl inh,Vif inh,FGF22 binding
COc1ccc(Br)cc1/C=N/NC(=O)c1cc(OC)c(OC)c(OC)c1,.,.,.,.,-,.
FC(F)(F)c1cnc(N2CCCN(C(=S)Nc3ccccc3)CC2)c(Cl)c1,-,-,-40.8,-,-,-
O=S(=O)(Nc1nc2ccccc2nc1NCC1CCCO1)c1cccc(Cl)c1 (configuration not stated),-,-,-24,-,.,-
O=C(CN1CCOCC1)N[C@H]1CC[C@@H](CCn2cc(C3CCCCC3)nn2)O[C@H]1CO,-,-,-,-,.,-
COc1cc(/C=C/C(=O)NCc2nc3ccccc3[nH]2)cc(OC)c1OC,-,-,-,-,-,-
Cc1cccc(S(=O)(=O)N(C)C[C@H]2OCc3ccccc3-c3ccccc3C(=O)N([C@@H](C)CO)C[C@H]2C)c1,.,.,-,.,.,.
CO[C@H]1CN(C)C(=O)c2cc(NC(C)=O)ccc2OC[C@@H](C)N(Cc2ccccc2C(=O)O)C[C@@H]1C,-,-,-,-,.,-
CC(C)NC(=O)Nc1cccc2c1O[C@@H](CN(C)Cc1ccccc1)[C@@H](C)CN([C@H](C)CO)C2=O,-,-,-,-,.,-
COc1ccc(/C=C/C(=O)OCC(=O)N2c3ccccc3CC2C)c(OC)c1 (configuration not stated),-,-,-,.,-,-
O=C(COC(=O)/C=C/c1ccc(Cl)cc1)Nc1cccc(S(=O)(=O)NC2=NCCCCC2)c1,-,-,-20,-,-,-
O=C(/C=C/c1ccc(Cl)cc1)NC(=S)Nc1ccccc1C(=O)O,.,.,-18.1,-,-,-
CC(NCc1ccccc1Cl)C(=O)Nc1ccc(C#N)cc1 (configuration not stated),.,.,-29,-,-,-
COc1ccc(-c2ccc3c(c2)C2CC3CCN2C(=O)C(C)(C)C)cc1 (configuration not stated),.,-,-30,-,.,-
Cc1ccc2nc(C3CCN(S(=O)(=O)c4ccc5ccccc5c4)CC3)[nH]c2c1,-,-,-29,-,-,.
CC1CCN(S(=O)(=O)c2ccc(C(=O)Nc3nnc(-c4ccco4)o3)cc2)CC1,-,-,-,.,-,-
Cc1ccc(S(=O)(=O)N(C)C[C@@H]2OCCCC[C@H](C)Oc3ccc(NC(=O)c4ccccc4)cc3C(=O)N([C@H](C)CO)C[C@H]2C)cc1,-,-,-,-,.,-
COC(=O)COc1ccc(S(=O)(=O)NCCC2=CCCCC2)cc1,-,-,.,-,-,.
Cc1ccccc1NC(=S)N1CCN(Cc2ccc3c(c2)OCO3)CC1,-,-,.,-,-,.
Nc1ccccc1-c1nnn(CC(=O)Nc2ccc3c(c2)OCCO3)n1,-,-,-25,-,-,-
Cc1cc(C)c2nc(N(CCCN(C)C)C(=O)c3ccc4c(c3)OCCO4)sc2c1,-,-,-28,-,-,-
